ChEMBL document CHEMBL5321292, “Targeting Cytotoxic Agents through EGFR-Mediated Covalent Binding and Release” (J Med Chem, 2023)
Active and inactive are the calls of the source. No cut-off for these calls is given here.

Tests used:
A-431 [1] = assay: Antiproliferative activity against human A-431 cells assessed as cell growth inhibition measured after 72 hrs by SRB assay; format: functional, cell-based; details: A-431, read-out: pGI50 (converted)
[2] = biological target: Epidermal growth factor receptor (Mus musculus, UniProt Q01279); assay: Inhibition of C-terminal his6-tagged mouse EGFR by TR-FRET assay
[3] = biological target: T1, Epidermal growth factor receptor (Homo sapiens, UniProt P00533); assay: Inhibition of EGFR phosphorylation in human A-431 cells incubated for 4 hr
[4] = biological target: T1, Epidermal growth factor receptor; assay: Inhibition of EGFR phosphorylation in human A-431 cells at 10 uM incubated for 4 hr by Western blot analysis; format: cell-based
Method in brief: (§1)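 A431 cells treated for 4 h and lysed in Phosphosafe buffer with protease inhibitors. Western blot probed with anti-EGFR and anti-pEGFR primary antibodies (1:1000 in 5% BSA) plus a loading control, then HRP-conjugated secondary antibodies. Bands detected by ECL.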

[5] = biological target: T1, Epidermal growth factor receptor; assay: Inhibition of EGFR in human A-431 cells incubated for 2.5 hrs by HTRF analysis; format: cell-based
Method in brief: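 A431 cells plated at 20 000/well and allowed to adhere for 24 h. Treated 2.5 h in duplicate (0.1% DMSO), then stimulated with 100 ng/mL EGF for 30 min. Lysed 30 min at room temperature. HTRF measured pEGFR (Tyr1068) and total EGFR at 665/620 nm. Values taken as pEGFR/total EGFR ratio, expressed as % of 0 μM control.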

[6] = biological target: T1, Epidermal growth factor receptor; assay: Inhibition of EGFR phosphorylation in human A-431 cells at 1 uM incubated for 4 hr by Western blot analysis; format: cell-based; method in brief: as §1
[7] = Stability of compound assessed as formation of 5-fluorouracil by measuring half life
A-431 [8] = assay: Antiproliferative activity against human A-431 cells assessed as cell growth inhibition measured after 72 hrs in presence of 5-fluorouracil by SRB assay; format: functional, cell-based; details: A-431, 72 h
Method in brief: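 A431 cells (ECACC) seeded day 0 at exponential-growth density in DMEM + 10% FBS. Compound diluted in medium and added day 1, final DMSO 0.1%. Incubated 72 h at 37 °C, 5% CO2. Fixed with 50% TCA at 4 °C for 1 h, stained with 0.4% SRB for 30 min, washed with 1% AcOH, solubilised in 10 mM Tris pH 10.5. Absorbance read at 570 nm.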

T1 sequence (P00533 whole entry): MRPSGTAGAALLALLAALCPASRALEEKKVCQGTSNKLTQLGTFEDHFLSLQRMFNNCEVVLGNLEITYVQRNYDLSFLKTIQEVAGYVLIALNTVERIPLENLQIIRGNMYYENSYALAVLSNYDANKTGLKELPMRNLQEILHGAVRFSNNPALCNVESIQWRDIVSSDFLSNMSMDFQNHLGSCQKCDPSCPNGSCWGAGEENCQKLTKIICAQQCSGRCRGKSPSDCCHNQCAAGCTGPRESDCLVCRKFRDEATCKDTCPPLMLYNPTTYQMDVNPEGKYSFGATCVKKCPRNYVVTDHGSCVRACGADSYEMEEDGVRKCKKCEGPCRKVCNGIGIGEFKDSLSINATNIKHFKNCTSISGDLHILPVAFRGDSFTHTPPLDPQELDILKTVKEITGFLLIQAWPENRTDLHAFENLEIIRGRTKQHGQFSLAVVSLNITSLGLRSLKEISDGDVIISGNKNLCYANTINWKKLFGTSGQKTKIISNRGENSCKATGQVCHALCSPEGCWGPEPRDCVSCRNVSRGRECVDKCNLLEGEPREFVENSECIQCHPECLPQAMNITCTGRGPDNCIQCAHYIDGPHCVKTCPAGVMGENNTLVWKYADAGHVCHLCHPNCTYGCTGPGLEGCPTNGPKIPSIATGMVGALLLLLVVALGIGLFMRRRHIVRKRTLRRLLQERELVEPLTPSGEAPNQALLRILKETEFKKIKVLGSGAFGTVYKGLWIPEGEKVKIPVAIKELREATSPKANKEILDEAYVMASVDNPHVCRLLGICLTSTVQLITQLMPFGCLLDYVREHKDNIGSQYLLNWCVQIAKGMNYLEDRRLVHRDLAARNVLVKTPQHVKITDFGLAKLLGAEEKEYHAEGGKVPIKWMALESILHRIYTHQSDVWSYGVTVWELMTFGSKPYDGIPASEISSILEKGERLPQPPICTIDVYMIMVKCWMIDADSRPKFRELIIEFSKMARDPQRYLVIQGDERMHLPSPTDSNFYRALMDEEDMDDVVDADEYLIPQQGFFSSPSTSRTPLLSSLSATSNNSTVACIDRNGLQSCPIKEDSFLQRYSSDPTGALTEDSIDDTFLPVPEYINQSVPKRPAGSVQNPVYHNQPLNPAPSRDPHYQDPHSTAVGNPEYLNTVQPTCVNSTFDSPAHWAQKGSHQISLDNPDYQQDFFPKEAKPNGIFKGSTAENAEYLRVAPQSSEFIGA
Chain of Epidermal growth factor receptor (Mus musculus, UniProt Q01279) (Q01279 whole entry): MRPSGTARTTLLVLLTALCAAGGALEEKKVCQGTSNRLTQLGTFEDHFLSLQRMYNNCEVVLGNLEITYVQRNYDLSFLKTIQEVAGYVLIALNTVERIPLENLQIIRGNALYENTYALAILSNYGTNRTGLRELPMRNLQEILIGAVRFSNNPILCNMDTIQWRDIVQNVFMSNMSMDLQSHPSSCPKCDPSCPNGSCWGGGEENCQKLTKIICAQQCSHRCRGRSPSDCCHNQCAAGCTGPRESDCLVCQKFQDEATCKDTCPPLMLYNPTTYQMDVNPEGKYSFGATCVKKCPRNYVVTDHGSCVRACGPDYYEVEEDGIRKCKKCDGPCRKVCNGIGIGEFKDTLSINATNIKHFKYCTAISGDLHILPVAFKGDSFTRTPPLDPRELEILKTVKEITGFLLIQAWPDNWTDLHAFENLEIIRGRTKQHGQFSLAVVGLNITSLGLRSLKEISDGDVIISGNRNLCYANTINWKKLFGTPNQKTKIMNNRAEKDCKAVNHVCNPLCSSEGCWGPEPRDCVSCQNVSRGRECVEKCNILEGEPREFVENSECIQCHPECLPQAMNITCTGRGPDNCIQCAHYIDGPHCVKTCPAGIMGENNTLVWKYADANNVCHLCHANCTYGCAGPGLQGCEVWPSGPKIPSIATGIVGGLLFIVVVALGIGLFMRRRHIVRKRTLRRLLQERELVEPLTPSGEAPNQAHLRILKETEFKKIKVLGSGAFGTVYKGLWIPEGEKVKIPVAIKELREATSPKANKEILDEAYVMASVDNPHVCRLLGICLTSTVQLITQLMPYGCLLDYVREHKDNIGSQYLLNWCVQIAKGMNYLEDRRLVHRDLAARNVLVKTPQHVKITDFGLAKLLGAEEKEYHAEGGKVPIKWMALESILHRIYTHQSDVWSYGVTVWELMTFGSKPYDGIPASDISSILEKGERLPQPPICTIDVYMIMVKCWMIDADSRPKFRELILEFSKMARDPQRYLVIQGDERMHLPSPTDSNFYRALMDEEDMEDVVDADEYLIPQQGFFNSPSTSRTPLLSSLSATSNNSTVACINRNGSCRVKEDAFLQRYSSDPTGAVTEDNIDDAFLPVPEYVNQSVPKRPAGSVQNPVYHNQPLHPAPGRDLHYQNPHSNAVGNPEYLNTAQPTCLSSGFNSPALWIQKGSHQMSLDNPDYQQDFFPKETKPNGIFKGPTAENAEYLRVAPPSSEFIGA

A GI50 (A-431 [1]) of 5010 nM, an IC50 [2] of 158 nM and an IC50 [3] of 15.8 nM were found for `COc1cc2ncnc(Nc3ccc(F)c(Cl)c3)c2cc1OC(=O)/C=C/n1cc(F)c(=O)[nH]c1=O` in this work. For the same compound, the inhibition [4] was “Active”, the IC50 [5] was 15.8 nM and the inhibition [6] was “inactive”.

A t1/2 [7] of 3 h was found for `O=C(/C=C/n1cc(F)c(=O)[nH]c1=O)Oc1ccc(F)cc1` in this work.

An IC50 [2] of 50.1 nM, an IC50 [3] of 2510 nM and an IC50 [5] of 2510 nM were found for `COc1cc2ncnc(Nc3ccc(F)c(Cl)c3)c2cc1NC(=O)/C=C/n1cc(F)c(=O)[nH]c1=O` in this work.

A t1/2 [7] of 2.9 h was found for `O=C(/C=C/n1cc(F)c(=O)[nH]c1=O)Oc1ccc(Cl)cc1` in this work.

For `COc1cc2ncnc(Nc3ccc(F)c(Cl)c3)c2cc1OC(=O)/C=C/CN1CCCCC1`, the IC50 (A-431 [8]) was 631 nM and the inhibition [6] was “Active”.

A t1/2 [7] of 36 h was found for `COc1ccc(OC(=O)/C=C/n2cc(F)c(=O)[nH]c2=O)cc1` in this work.

A t1/2 [7] of 0.1 h was found for `O=C(/C=C/n1cc(F)c(=O)[nH]c1=O)Oc1ccc([N+](=O)[O-])cc1` in this work.

With `O=C(/C=C/n1cc(F)c(=O)[nH]c1=O)Cc1ccccc1` the t1/2 [7] was ~ 36 hr.

A t1/2 [7] of 10 h was found for `COCCOCCOc1ccc(NC(=O)/C=C/n2cc(F)c(=O)[nH]c2=O)cc1` in this work.

A t1/2 [7] of 2.5 h was found for `N#Cc1ccc(OC(=O)/C=C/n2cc(F)c(=O)[nH]c2=O)cc1` in this work.
